VIM-2 inh: inhibitors of Pseudomonas aeruginosa VIM-2 metallo-beta-lactamase | purified VIM-2, nitrocefin hydrolysis, epi-absorbance fluorescence | inhibition, % at 5.6 µM | 290,000 tested, 0.89% active;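 active = inhibition above the mean of all tested compounds plus 3 SD, cutoff set per screening run, cut at about 7.5% in these data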;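 also: red hydrolysis product quenches plate fluorescence so inhibitors raise well fluorescence; 0% = enzyme with DMSO and 100% = DMSO without enzyme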
IMP-1 inhibitor: inhibitors of Pseudomonas aeruginosa IMP-1 metallo-beta-lactamase; purified IMP-1, nitrocefin hydrolysis, epi-absorbance fluorescence; inhibition, % at 5.6 µM; 290,000 tested, 0.45% active;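 active = inhibition above the mean plus 3 SD of all compounds in the same screening run, cut at about 4.5% in these data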;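 also: 0% = IMP-1 with DMSO and 100% = DMSO wells lacking enzyme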
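System – purified recombinant IMP-1 beta-lactamase · Input – IMP-1 dispensed at 0.2 nM · Timing – 15 min preincubation plus 25 min reaction at 25 °C · Signal – Epi-absorbance fluorescence, 480 nm excitation, 530 nm emission · Measure – percent IMP-1 inhibition derived from blank-referenced optical density · Controls – Enzyme-plus-DMSO low control, enzyme-free DMSO high control · Replication – singlicate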
Jurkat NFkB inh: inhibitors of the PMA/ionomycin-induced NF-kB reporter in Jurkat cells. 330,000 tested, 0.53% active. PMA/ionomycin-induced NF-kB luciferase reporter, luminescence. inhibition, % at 4 µM. AID 435003; in the data active = inhibition above about 50%
aSyn 5UTR inh: 5' untranslated region of α-synuclein, MLPCN primary screen. alpha-synuclein 5'UTR reporter, inhibitor activity. inhibition, % (tested at 7.5 µM). 300,000 tested, 0.82% active. AID 1813; in the data active = inhibition above about 60%;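 also: H4 neuroglioblastoma cells stably carrying SNCA 5'UTR luciferase fusion; 0% = DMSO wells and 100% = positive control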
Mdm2-MdmX inh: human Mdm2/MdmX binding inhibition. O15151+Q00987. SaOS-2 split-luciferase Mdm2/MdmX complementation, luminescence. 330,000 tested, 3% active. inhibition, % at 8 µM. AID 485346;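 active = inhibition of at least 50% at 8 µM in the primary screen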
Target sequence (O15151 whole entry, looked up): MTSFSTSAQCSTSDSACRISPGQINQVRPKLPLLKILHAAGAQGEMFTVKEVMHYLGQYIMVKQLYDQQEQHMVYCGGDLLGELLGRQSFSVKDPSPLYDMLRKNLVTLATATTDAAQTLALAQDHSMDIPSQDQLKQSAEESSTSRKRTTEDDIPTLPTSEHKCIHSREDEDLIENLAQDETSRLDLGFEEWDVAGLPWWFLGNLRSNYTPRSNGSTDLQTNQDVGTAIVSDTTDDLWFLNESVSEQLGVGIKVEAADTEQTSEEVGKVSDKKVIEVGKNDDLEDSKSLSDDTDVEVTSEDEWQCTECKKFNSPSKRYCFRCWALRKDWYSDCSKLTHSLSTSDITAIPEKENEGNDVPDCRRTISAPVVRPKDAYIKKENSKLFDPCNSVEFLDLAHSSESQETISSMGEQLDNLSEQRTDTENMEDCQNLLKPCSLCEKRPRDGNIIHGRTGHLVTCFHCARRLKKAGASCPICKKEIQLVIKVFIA
Target sequence (Q00987 whole entry, looked up): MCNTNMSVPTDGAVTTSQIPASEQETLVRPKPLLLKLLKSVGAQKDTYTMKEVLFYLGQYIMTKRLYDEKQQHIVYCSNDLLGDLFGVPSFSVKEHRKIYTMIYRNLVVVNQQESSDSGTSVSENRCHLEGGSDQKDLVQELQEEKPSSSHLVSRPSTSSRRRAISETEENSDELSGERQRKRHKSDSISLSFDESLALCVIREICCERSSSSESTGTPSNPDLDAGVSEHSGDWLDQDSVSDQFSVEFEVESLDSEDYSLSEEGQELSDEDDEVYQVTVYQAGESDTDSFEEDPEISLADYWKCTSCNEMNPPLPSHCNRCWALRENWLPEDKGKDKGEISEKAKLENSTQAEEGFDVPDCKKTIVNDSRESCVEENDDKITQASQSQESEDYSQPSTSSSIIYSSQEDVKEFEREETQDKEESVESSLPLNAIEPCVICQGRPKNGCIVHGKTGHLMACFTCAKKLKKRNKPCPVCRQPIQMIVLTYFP
697 NFkB inh: lowers PMA/ionomycin-induced NF-kB signal in 697 B cells; 697 B-cell NF-kB luciferase reporter, 16 h; inhibition, % at 4 µM; 330,000 tested, 0.33% active; AID 435022; in the data active = inhibition above about 35%
Mdm2-MdmX conf: human Mdm2/MdmX binding inhibition, confirmed | shares compounds with Mdm2-MdmX inh | luminescent assay | inhibition, % at 8 µM | 10,000 tested, 55% active | AID 489028; in the data active = inhibition above about 40%
FLuc counter: inhibits full-length luciferase, flagging false Mdm2/MdmX hits. shares compounds with Mdm2-MdmX inh. SaOS-2 full-length luciferase counterscreen, luminescence. inhibition, % at 8 µM. 6,200 tested, 77% active. AID 504607;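 active = mean inhibition at 8 µM reaching about 37%, which flags the compound as non-specific, limit read from the data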;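 also: p53-null SaOS-2 cells with luciferase driven by a doxycycline-inducible promoter; compound on cells about two nights before reading with doxycycline added after day one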
Starred values were filed as active, the others as inactive; · = not tested or not shown. In the library only some 4.7% were active in any assay of this set; here they are far more common.

SMILES	VIM-2 inh	IMP-1 inhibitor	Jurkat NFkB inh	aSyn 5UTR inh	Mdm2-MdmX inh	697 NFkB inh	Mdm2-MdmX conf	FLuc counter
CSc1ccc(CN(C)C(=O)COc2ccc(C(=O)c3ccccc3)cc2)cc1	0	-3	-4	2	65*	11	59*	96*
CN1CCC(N(C)S(=O)(=O)c2ccc(NC(=O)COc3ccc(Br)cc3Cl)cc2)CC1	·	·	1	-16	63*	-23	56*	72*
CCOC(=O)C1=C(N)n2c(s/c(=C\c3cccs3)c2=O)=C(C(=O)OCC)C1c1cccs1 (configuration not stated)	-4	-1	8	29	62*	-28	50*	79*
O=C1c2ccsc2SCCN1Cc1ccccc1	-2	-1	-8	-65	15	5	·	·
COc1cc(C(=O)NC2CCCc3c2cnn3-c2ccccc2F)cc(OC)c1OC (configuration not stated)	2	-2	27	17	18	-35	·	·
Cc1cc(C(=O)COC(=O)c2ccco2)c(C)n1Cc1ccco1	-1	-1	-51	-42	63*	-47	82*	98*
COc1cccc(C(=O)Nc2ccc3nc(N4CCN(c5ncccn5)CC4)cc(C)c3c2)c1OC	-3	-1	19	·	98*	-28	88*	7
Cc1ccc(C(=O)CN2C(=O)NC3(CCCCCC3)C2=O)c(C)c1	·	·	-57	-132	-97	-79	·	·
Cc1cc(NC(=O)c2cc(-c3ccccc3)on2)n(-c2ccccc2)n1	-3	-1	-11	31	-10	-5	·	·
Cc1cc(=O)[nH]c(N/N=C/c2cccc(Br)c2)n1	-1	-1	2	-24	-7	11	·	·
CN(C)C1=NCCN1CCc1cccc(F)c1	1	-2	-1	-1	1	11	·	·
COc1ccc2c(-c3ccc(OCCN4CCCCC4)cc3)c(-c3ccccc3OC)sc2c1	·	·	·	·	63*	-7	16	·
COc1ccc(-c2cc(C(=O)Nc3cc(Br)ccc3O)no2)cc1	0	52*	-29	-107	83*	-98	32	101*
CSc1ccc(NC(=O)NCCCN2CCC(Cc3ccccc3)CC2)cc1	-2	-2	1	-5	61*	-10	16	·
Cc1csc2nc(COC(=O)CNC(=O)c3ccc(Cl)cc3)cc(=O)n12	·	·	4	·	-13	0	·	·
COc1cccc(C(=O)NCC(=O)N2CCC3(CC2)NCCc2[nH]cnc23)c1OC	-1	-1	-8	-9	26	4	·	·
CC1CC(C)CN(Cc2nc(N)nc(Nc3ccc4ccccc4c3)n2)C1 (configuration not stated)	-3	-2	44	-115	62*	-31	67*	57*
COc1cc(C#Cc2c(-c3cncn3C)n(C)c3ccc(-c4ccc(CN5CCOCC5)cc4)cc23)cc(OC)c1	·	·	8	·	70*	6	-7	·
COc1ccc(CN2C(=NC(=O)C3CC3)SC3CS(=O)(=O)CC32)cc1 (configuration not stated)	-2	-2	7	-11	9	4	·	·
O=C(N/N=C/c1c(O)ccc2ccccc12)c1cccnc1	-2	0	13	93*	70*	-1	74*	30
CS(=O)(=O)c1nc(-c2cccs2)cc(C(F)(F)F)n1	-1	3	48	-90	100*	-37	99*	1
COc1cccc(/C=C2\SC(=S)N(CCC(=O)NCCc3ccc(O)cc3)C2=O)c1	-1	0	18	34	99*	-17	84*	35
